Laboratory results: PMC4415995 (Advances in Therapy, 2015)
Marks after values point to notes of the source that are not given here.

Key:
[1] = test system: Japanese patients with T2DM; assay: Clinical laboratory tests and vital signs, 7-day once-daily dosing; assay type: in vivo, human; details: 5 mg OD
In short: (§1)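 Randomized, single-blind, placebo-controlled, parallel-group study in Japanese T2DM outpatients (HbA1c 6.9–10.5%, FPG ≥126 mg/dL, stable diet 4 weeks, age 20–74 y). Test compound 0.5, 1, 2.5 or 5 mg or placebo was given orally once daily for 7 days before breakfast. Safety set was all dosed patients. AEs were coded in MedDRA 12.1 and graded mild/moderate/severe, with drug relation judged by the investigator. Labs, vital signs, body weight and ECG were also recorded.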

healthy Japanese males = details: healthy subjects on luseogliflozin; cited from earlier work
[2] = test system: Japanese patients with T2DM; assay: Adverse events, 7-day once-daily dosing; assay type: in vivo, human; details: for ALT increased / Blood urine present / Constipation / Dermatitis contact / Diarrhea / Headache / Pruritus / γ-GTP increased: N = 8
In short: as §1

[3] = test system: Japanese patients with T2DM; assay: Urinary glucose excretion; assay type: in vivo, human
In short: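 Dosing was once daily, 0.5–5 mg or placebo, before a standardized ~600 kcal breakfast. Read-outs were 24-h cumulative UGE, total UGE and per-interval UGE rate, plus change from Day −1. LS mean difference vs placebo with 95% CI.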

CCOc1ccc(Cc2cc([C@@H]3S[C@H](CO)[C@@H](O)[C@H](O)[C@H]3O)c(OC)cc2C)cc1 [Luseogliflozin, (1S)-1,5-anhydro-1-[5-(4-ethoxybenzyl)-2-methoxy-4-methylphenyl]-1-thio-D-glucitol]
Urinary phosphorus, change from baseline ([1]; Day 1): -0.24 ± 0.11 g/day
Urinary type IV collagen, change from baseline ([1]; Day 1): 0.11 ± 0.97 μg/g creatinine
Urinary uric acid, change from baseline ([1]; Day 1): 0.08 ± 0.12 g/day
Urinary β2-microglobulin, change from baseline ([1]; Day 1): -1.3 ± 13.5 µg/L
Cystatin C, change from baseline ([1]; Day 7): -0.027 ± 0.065 mg/L
DBP, change from baseline ([1]; Day 7): −3.1 ± 6.0 mmHg
Hematocrit, change from baseline ([1]; Day 7): −1.66 ± 1.99%
SBP, change from baseline ([1]; Day 7): −11.3 ± 11.8 mmHg
Serum calcium, change from baseline ([1]; Day 7): -0.16 ± 0.45 mg/dL
Serum phosphorus, change from baseline ([1]; Day 7): 0.42 ± 0.39 mg/dL
Urinary NAG, change from baseline ([1]; Day 7): −0.11 ± 1.18 U/L
Urinary calcium, change from baseline ([1]; Day 7): -0.03 ± 0.05 g/day
Urinary phosphorus, change from baseline ([1]; Day 7): -0.01 ± 0.14 g/day
Urinary type IV collagen, change from baseline ([1]; Day 7): 0.31 ± 1.26 μg/g creatinine
Urinary uric acid, change from baseline ([1]; Day 7): 0.01 ± 0.10 g/day
Urinary β2-microglobulin, change from baseline ([1]; Day 7): 1.4 ± 20.3 µg/L
mean UGE (healthy Japanese males): 58.0 g/day
ALT increased ([2]; 0.5 mg OD for 7 days): 0 number of subjects
Blood urine present ([2]; 0.5 mg OD for 7 days): 0 number of subjects
Constipation ([2]; 0.5 mg OD for 7 days): 1 number of subjects
Dermatitis contact ([2]; 0.5 mg OD for 7 days): 0 number of subjects
Diarrhea ([2]; 0.5 mg OD for 7 days): 1 number of subjects
Headache ([2]; 0.5 mg OD for 7 days): 1 number of subjects
Pruritus ([2]; 0.5 mg OD for 7 days): 1 number of subjects
γ-GTP increased ([2]; 0.5 mg OD for 7 days): 0 number of subjects
ALT increased ([2]; 1 mg OD for 7 days): 0 number of subjects
Blood urine present ([2]; 1 mg OD for 7 days): 0 number of subjects
Constipation ([2]; 1 mg OD for 7 days): 0 number of subjects
Dermatitis contact ([2]; 1 mg OD for 7 days): 1 number of subjects
Diarrhea ([2]; 1 mg OD for 7 days): 0 number of subjects
Headache ([2]; 1 mg OD for 7 days): 0 number of subjects
Pruritus ([2]; 1 mg OD for 7 days): 0 number of subjects
γ-GTP increased ([2]; 1 mg OD for 7 days): 0 number of subjects
ALT increased ([2]; 2.5 mg OD for 7 days): 1 number of subjects
Blood urine present ([2]; 2.5 mg OD for 7 days): 0 number of subjects
Constipation ([2]; 2.5 mg OD for 7 days): 0 number of subjects
Dermatitis contact ([2]; 2.5 mg OD for 7 days): 0 number of subjects
Diarrhea ([2]; 2.5 mg OD for 7 days): 0 number of subjects
Headache ([2]; 2.5 mg OD for 7 days): 0 number of subjects
Pruritus ([2]; 2.5 mg OD for 7 days): 0 number of subjects
γ-GTP increased ([2]; 2.5 mg OD for 7 days): 1 number of subjects
ALT increased ([2]; 5 mg OD for 7 days): 0 number of subjects
Blood urine present ([2]; 5 mg OD for 7 days): 1 number of subjects
Constipation ([2]; 5 mg OD for 7 days): 0 number of subjects
Dermatitis contact ([2]; 5 mg OD for 7 days): 0 number of subjects
Diarrhea ([2]; 5 mg OD for 7 days): 0 number of subjects
Headache ([2]; 5 mg OD for 7 days): 1 number of subjects
Pruritus ([2]; 5 mg OD for 7 days): 0 number of subjects
γ-GTP increased ([2]; 5 mg OD for 7 days): 0 number of subjects
episodes of hypoglycemia ([2]; 0.5-5 mg OD for 7 days): no episodes
serious AEs or AEs leading to discontinuation ([2]; 0.5-5 mg OD for 7 days): no serious AEs
severity of adverse events ([2]; 0.5-5 mg OD for 7 days): mild
urinary tract/genital infection ([2]; 0.5-5 mg OD for 7 days): no episodes
UGE0–24h ([3]; 0.5 mg OD, Day 1): 81.5 ± 33.2 g
UGE0–24h LS mean difference vs placebo (95% CI) ([3]; 0.5 mg OD, Day 1): 46.4 (32.9, 60.0)* g
Least-squares mean difference in 24-h UGE vs placebo ([3]; 0.5 mg OD, Day 7): 49.2 g/day
UGE0–24h ([3]; 0.5 mg OD, Day 7): 81.7 ± 30.1 g
UGE0–24h LS mean difference vs placebo (95% CI) ([3]; 0.5 mg OD, Day 7): 49.2 (27.9, 70.5)* g
UGE0–24h LS mean difference vs placebo (95% CI) ([3]; 0.5 mg OD, Day 7, listed as luseogliflozin): 49.2 g
UGE0–24h ([3]; 1 mg OD, Day 1): 75.1 ± 23.3 g
UGE0–24h LS mean difference vs placebo (95% CI) ([3]; 1 mg OD, Day 1): 58.9 (45.7, 72.1)* g
Least-squares mean difference in 24-h UGE vs placebo ([3]; 1 mg OD, Day 7): 66.5 g/day
UGE0–24h ([3]; 1 mg OD, Day 7): 85.3 ± 18.8 g
UGE0–24h LS mean difference vs placebo (95% CI) ([3]; 1 mg OD, Day 7): 66.5 (45.8, 87.1)* g
UGE0–24h LS mean difference vs placebo (95% CI) ([3]; 1 mg OD, Day 7, listed as luseogliflozin): 66.5 g
UGE0–24h ([3]; 2.5 mg OD, Day 1): 139 ± 31.1 g
UGE0–24h LS mean difference vs placebo (95% CI) ([3]; 2.5 mg OD, Day 1): 91.7 (78.1, 105)* g
Least-squares mean difference in 24-h UGE vs placebo ([3]; 2.5 mg OD, Day 7): 89.4 g/day
UGE0–24h ([3]; 2.5 mg OD, Day 7): 131 ± 29.9 g
UGE0–24h LS mean difference vs placebo (95% CI) ([3]; 2.5 mg OD, Day 7): 89.4 (68.2, 111)* g
UGE0–24h LS mean difference vs placebo (95% CI) ([3]; 2.5 mg OD, Day 7, listed as luseogliflozin): 89.4 g
energy loss equivalent to the increase in UGE ([3]; 5 mg OD): approximately 400 kcal
increase in UGE ([3]; 5 mg OD): about 100 g glucose/day
UGE0–24h ([3]; 5 mg OD, Day 1): 116 ± 29.0 g
UGE0–24h LS mean difference vs placebo (95% CI) ([3]; 5 mg OD, Day 1): 101 (87.6, 114)* g
Least-squares mean difference in 24-h UGE vs placebo ([3]; 5 mg OD, Day 7): 101 g/day
UGE0–24h ([3]; 5 mg OD, Day 7): 120 ± 33.1 g
UGE0–24h LS mean difference vs placebo (95% CI) ([3]; 5 mg OD, Day 7): 101 (80.7, 122)* g
UGE0–24h LS mean difference vs placebo (95% CI) ([3]; 5 mg OD, Day 7, listed as luseogliflozin): 101 g
time for UGE to return toward the baseline value after treatment discontinuation ([3]; each dose group): 1 to 3 days
